Measured values as given in ChEMBL document CHEMBL4706647, “Development and optimization of halogenated vinyl sulfones as Nrf2 activators for the treatment of Parkinson's disease” (Eur J Med Chem, 2021).
Activity calls are given as the source filed them. No cut-off for these calls is given here.

Key:
[1] = Cytotoxicity against mouse BV-2 cells assessed cell viability at 0.1 uM measured after 6 hrs by Ez-cytox reagent based assay relative to control; settings: read-out: Activity
Outline: (§1)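 BV-2 cells (1.0 × 10⁴/well) grown 24 h at 37 °C, 5% CO2, then treated 6 h at […]. Viability expressed as percent of control.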

[2] = Cytotoxicity against mouse BV-2 cells assessed cell viability at 0.3 uM measured after 6 hrs by Ez-cytox reagent based assay relative to control; settings: read-out: Activity; outline: as §1
[3] = Cytotoxicity against mouse BV-2 cells assessed cell viability at 1 uM measured after 6 hrs by Ez-cytox reagent based assay relative to control; settings: read-out: Activity; outline: as §1
CYP2D6 = CYP2D6 (Homo sapiens, UniProt P10635); assay: Inhibition of CYP2D6 (unknown origin) assessed as residual activity; format: ADME
CYP2C9 = CYP2C9 (Homo sapiens, UniProt P11712); assay: Inhibition of CYP2C9 (unknown origin) assessed as residual activity; format: ADME
CYP3A4 = CYP3A4 (Homo sapiens, UniProt P08684); assay: Inhibition of CYP3A4 (unknown origin) assessed as residual activity; format: ADME
[4] = Stability in human plasma assessed as parent compound remaining after 30 mins by LC-MS/MS analysis; format: ADME, cell-free; settings: read-out: Stabilty
[5] = target: T1, Nuclear factor erythroid 2-related factor 2 (Mus musculus) (UniProt Q60795); assay: Activation of Nrf2 in mouse BV-2 cells assessed as increase in nuclear Nrf2 levels at 0.5 uM after 6 hrs by Western blot analysis relative to control; format: cell-based; settings: filed as activator
T1 sequence (whole entry): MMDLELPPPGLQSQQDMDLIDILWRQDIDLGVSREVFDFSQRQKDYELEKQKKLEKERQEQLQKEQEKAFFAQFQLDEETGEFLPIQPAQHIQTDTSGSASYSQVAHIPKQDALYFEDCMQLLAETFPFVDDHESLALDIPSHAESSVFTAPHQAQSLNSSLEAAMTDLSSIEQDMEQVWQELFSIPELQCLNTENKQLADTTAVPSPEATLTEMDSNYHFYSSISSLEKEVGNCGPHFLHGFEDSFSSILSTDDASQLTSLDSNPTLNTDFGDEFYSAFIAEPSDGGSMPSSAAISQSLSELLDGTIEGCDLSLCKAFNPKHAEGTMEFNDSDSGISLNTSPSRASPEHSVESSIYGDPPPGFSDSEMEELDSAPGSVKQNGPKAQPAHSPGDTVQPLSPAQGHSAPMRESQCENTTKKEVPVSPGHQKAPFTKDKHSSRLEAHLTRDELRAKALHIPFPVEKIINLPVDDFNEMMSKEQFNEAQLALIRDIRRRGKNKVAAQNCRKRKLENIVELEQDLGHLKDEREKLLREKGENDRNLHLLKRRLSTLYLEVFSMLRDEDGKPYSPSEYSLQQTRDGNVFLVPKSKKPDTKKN

[6] = target: T1, Nuclear factor erythroid 2-related factor 2 (Mus musculus); assay: Activation of Nrf2 in mouse BV-2 cells assessed as increase in nuclear Nrf2 levels at 10 uM after 6 hrs by Western blot analysis relative to control; format: cell-based; settings: filed as activator
[7] = target: T1, Nuclear factor erythroid 2-related factor 2 (Mus musculus); assay: Activation of Nrf2 in mouse BV-2 cells assessed as increase in Gclc mRNA expression after 6 hrs by RT-qPCR analysis; format: cell-based; settings: filed as activator, dose 0.03-1 µM
Outline: (§2)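 BV-2 cells exposed to a range of concentrations for 6 h. Ho1, Gclc, Gclm and Sod1 mRNA quantified by RT-qPCR and expressed relative to vehicle-treated control. Mean ± SEM, n = 3; Student's t-test.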

[8] = target: T1, Nuclear factor erythroid 2-related factor 2 (Mus musculus); assay: Activation of Nrf2 in mouse BV-2 cells assessed as increase in Sod1 mRNA expression after 6 hrs by RT-qPCR analysis; format: cell-based; settings: filed as activator, dose 0.03-1 µM; outline: as §2
[9] = target: T1, Nuclear factor erythroid 2-related factor 2 (Mus musculus); assay: Activation of Nrf2 in mouse BV-2 cells assessed as increase in Gclm mRNA expression at 1 uM after 6 hrs by RT-qPCR analysis relative to control; format: cell-based; settings: filed as activator; outline: as §2
[10] = target: T1, Nuclear factor erythroid 2-related factor 2 (Mus musculus); assay: Activation of Nrf2 in mouse BV-2 cells assessed as increase in GCLM expression at 10 uM after 6 hrs by Western blot analysis relative to control; format: cell-based; settings: filed as activator
Outline: (§3)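 BV-2 microglia grown in RPMI-1640 with 10% FBS, penicillin-streptomycin and 2 mM L-glutamine at 37 °C, 5% CO2. Cells exposed to a range of concentrations for 6 h, then HO-1, GCLC, GCLM and SOD1 protein measured by Western blot. Band intensity normalized to β-actin and given as fold of vehicle control. Mean ± SEM, n = 3, three separate experiments.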

[11] = target: T1, Nuclear factor erythroid 2-related factor 2 (Mus musculus); assay: Activation of Nrf2 in mouse BV-2 cells assessed as increase in SOD1 expression at 10 uM after 6 hrs by Western blot analysis relative to control; format: cell-based; settings: filed as activator; outline: as §3
[12] = target: T1, Nuclear factor erythroid 2-related factor 2 (Mus musculus); assay: Activation of Nrf2 in mouse BV-2 cells assessed as increase in HO1 expression after 6 hrs by Western blot analysis; format: cell-based; settings: filed as activator, dose 0.02-10 µM; outline: as §3
[13] = target: T1, Nuclear factor erythroid 2-related factor 2 (Mus musculus); assay: Activation of Nrf2 in mouse BV-2 cells assessed as increase in GCLM expression after 6 hrs by Western blot analysis; format: cell-based; settings: filed as activator, dose 0.02-10 µM; outline: as §3
[14] = target: T1, Nuclear factor erythroid 2-related factor 2 (Mus musculus); assay: Activation of Nrf2 in mouse BV-2 cells assessed as increase in SOD1 expression after 6 hrs by Western blot analysis; format: cell-based; settings: filed as activator, dose 0.02-10 µM; outline: as §3
Mus musculus [15] = assay: Neuroprotective activity in MPTP-induced C57BL/6 mouse model of Parkinson's disease assessed as reduction in time to turn at 30 mg/kg, po pretreated for 1 day followed by MPTP challenge and subsequent compound dosing for 2 days measured 6 days post MPTP challenge by vertical grid test; format: functional, organism-based; settings: time 7.0 day
Outline: (§4)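 Male C57BL/6 mice, 10 weeks old, 23–26 g, n = 10 per group. Dosed 30 mg/kg p.o. for 3 consecutive days in 10% N-methyl-2-pyrrolidone/20% Tween-80 in water. On day 2, MPTP-HCl 20 mg/kg i.p. given four times at 2 h intervals. Coat-hanger (scored 1–5, test done twice) and vertical grid tests run 6 days after MPTP. Brains taken next day for anti-TH immunohistochemistry (1:1000, DAB).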

Mus musculus [16] = assay: Neuroprotective activity in MPTP-induced C57BL/6 mouse model of Parkinson's disease assessed as reduction in time to climb down at 30 mg/kg, po pretreated for 1 day followed by MPTP challenge and subsequent compound dosing for 2 days measured 6 days post MPTP challenge by vertical grid test; format: functional, organism-based; settings: time 7.0 day; outline: as §4

CYP3A4, sequence (P08684 whole entry): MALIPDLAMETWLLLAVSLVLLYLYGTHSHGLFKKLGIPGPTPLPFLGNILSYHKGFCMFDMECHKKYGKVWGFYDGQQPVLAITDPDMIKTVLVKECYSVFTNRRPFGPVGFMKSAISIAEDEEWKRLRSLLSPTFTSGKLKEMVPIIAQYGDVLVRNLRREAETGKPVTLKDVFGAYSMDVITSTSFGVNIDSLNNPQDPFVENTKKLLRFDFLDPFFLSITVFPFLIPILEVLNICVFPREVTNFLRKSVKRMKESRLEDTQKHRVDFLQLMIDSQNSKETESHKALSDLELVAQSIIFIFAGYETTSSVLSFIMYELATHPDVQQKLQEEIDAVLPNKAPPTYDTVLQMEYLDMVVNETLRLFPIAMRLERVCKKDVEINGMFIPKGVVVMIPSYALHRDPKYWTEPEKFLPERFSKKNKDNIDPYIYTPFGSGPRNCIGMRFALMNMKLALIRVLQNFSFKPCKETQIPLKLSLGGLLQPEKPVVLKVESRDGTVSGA
CYP2D6, sequence (P10635 whole entry): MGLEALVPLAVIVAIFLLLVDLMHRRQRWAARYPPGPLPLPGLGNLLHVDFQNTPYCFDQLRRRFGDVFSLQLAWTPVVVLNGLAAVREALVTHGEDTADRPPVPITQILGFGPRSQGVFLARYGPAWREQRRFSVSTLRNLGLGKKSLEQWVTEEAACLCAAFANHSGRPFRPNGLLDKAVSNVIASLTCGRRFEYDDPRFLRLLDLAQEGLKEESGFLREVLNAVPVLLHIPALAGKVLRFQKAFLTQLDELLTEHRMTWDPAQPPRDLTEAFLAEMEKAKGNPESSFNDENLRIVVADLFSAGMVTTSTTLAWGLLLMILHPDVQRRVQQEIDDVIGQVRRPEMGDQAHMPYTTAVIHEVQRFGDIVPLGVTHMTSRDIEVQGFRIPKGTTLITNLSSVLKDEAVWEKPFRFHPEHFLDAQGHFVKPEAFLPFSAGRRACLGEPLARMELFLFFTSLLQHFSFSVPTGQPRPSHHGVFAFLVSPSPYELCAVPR
CYP2C9, sequence (P11712 whole entry): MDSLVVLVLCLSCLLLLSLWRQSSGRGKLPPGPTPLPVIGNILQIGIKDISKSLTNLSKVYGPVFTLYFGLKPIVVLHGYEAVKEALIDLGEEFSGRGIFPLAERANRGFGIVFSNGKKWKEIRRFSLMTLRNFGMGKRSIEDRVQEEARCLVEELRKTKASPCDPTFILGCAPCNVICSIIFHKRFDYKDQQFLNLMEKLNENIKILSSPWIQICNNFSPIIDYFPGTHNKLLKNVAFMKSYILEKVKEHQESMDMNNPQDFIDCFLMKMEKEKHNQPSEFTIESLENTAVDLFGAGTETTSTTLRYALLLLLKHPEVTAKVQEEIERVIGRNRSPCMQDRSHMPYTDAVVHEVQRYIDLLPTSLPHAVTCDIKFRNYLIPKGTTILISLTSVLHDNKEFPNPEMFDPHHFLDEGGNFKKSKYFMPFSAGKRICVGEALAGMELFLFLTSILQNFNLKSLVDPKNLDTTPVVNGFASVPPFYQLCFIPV

O=S(=O)(/C=C/c1ncccc1Cl)c1ccccc1Cl
viability at 6 h, 0.1 µM [1]: 100%
viability at 6 h, 0.3 µM [2]: 100%
viability at 6 h, 1 µM [3]: 98.9%
activity (CYP2D6): 88%
activity (CYP2C9): 69.1%
activity (CYP3A4): 91.2%
remaining at 0.5 h [4]: 97%
fold change (FC) [5]: 11
fold change (FC) [6]: 22.6
Activity [7]: Dose-dependent effect
Activity [8]: Dose-dependent effect
fold change (FC) [9]: 6.9
fold change (FC) [10]: 26.1
fold change (FC) [11]: 6.6
Activity [12]: Dose-dependent effect
Activity [13]: Dose-dependent effect
Activity [14]: Dose-dependent effect
Activity (Mus musculus [15]): Active
Activity (Mus musculus [16]): Active
